Reference: article PMC8851455 (ACS Omega, 2022)
pEC50: −log10 of the molar value.

What was measured:
[1] = test system: ERβ; settings: cited from earlier work
[2] = test system: S. typhimurium tester strains (TA98, TA100, and TA102); experiment: Ames test, overall over three strains; type: cell-based, Salmonella typhimurium; settings: 5 × 10^–5 to 50 pmol/plate, with or without S9
[3] = test system: MCF-7 cells; experiment: MCF-7 cell proliferation assay; type: cell-based, human
Summary of the method: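 MCF-7 cells exposed to test compound or E2 at six concentrations from 10–12 to 10–7 M in EA-free medium. Proliferation read as MTT product absorbance at 570 nm. Three independent trials, each in triplicate. % RME2 = 100 × (OD test − OD VC)/(max OD E2 − OD VC). EC50 from curve fitting. EEF = EC50 of E2/EC50 of sample. One-way ANOVA with Dunnett's test versus E2 at each concentration.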

[4] = test system: chicken fetal liver; experiment: TBARs level; type: in vivo
[5] = test system: S. typhimurium TA100; experiment: Ames test, strain TA100; type: cell-based, Salmonella typhimurium
[6] = test system: S. typhimurium TA98; experiment: Ames test, strain TA98; type: cell-based, Salmonella typhimurium
[7] = test system: chicken embryo; experiment: Chicken embryonic assay; type: in vivo; settings: for malformation rate / mortality rate / number of dead chicken embryo / number of malformation chicken embryo / weights: embryo / weights: heart / weights: liver: egg injection, day 18
[8] = test system: Swiss mice; settings: 100 and 200 mg/kg; cited from earlier work
[9] = test system: zebrafish embryos; settings: at 1–50 μM; cited from earlier work
[10] = TA100 +S9, 5 × 10^–2 pmol/plate
[11] = TA100 +S9, 5 × 10^–3 pmol/plate
[12] = TA100 +S9, 5 × 10^–4 pmol/plate
[13] = TA100 +S9, 5 × 10^–5 pmol/plate
[14] = TA100 -S9, 5 × 10^–2 pmol/plate
[15] = TA100 -S9, 5 × 10^–3 pmol/plate
[16] = TA100 -S9, 5 × 10^–4 pmol/plate
[17] = TA100 -S9, 5 × 10^–5 pmol/plate
[18] = higher dose (0.5 mM: 450–500 μg/kg; E2 0.1 mM: 91 μg/kg)
[19] = lower dose (0.05 mM: 45–50 μg/kg; E2 0.01 mM: 9.1 μg/kg)

## O=c1cc(-c2ccc(O)cc2)oc2cc(O)cc(O)c12 [apigenin]
[1]
  binding affinity for ERβ: 6%
[2]
  Ames test outcome (signs of mutagenicity): signs of mutagenicity
[3]; EC50 of E2 divided by that of the test compound
  EEF (estradiol equivalent factor): 0.16
[3]; Homo sapiens, MCF7
  pEC50: 10.21
[3]; highest % RME2 (relative maximum % E2) in test range 10^–12–10^–7 M
  max % RME2: 27%
[4]; higher dose (0.5 mM: 450–500 μg/kg)
  TBARs value: 112.31 nmol/g
[4]; lower dose (0.05 mM: 45–50 μg/kg)
  TBARs value: 103.73 nmol/g
[5]; TA100 +S9, 0.5 pmol/plate
  MI: 1.4
  number of revertants/plate (M ± SD): 415 ± 4 revertants/plate
[5]; TA100 +S9, 5 pmol/plate
  MI: 1.3
  number of revertants/plate (M ± SD): 390 ± 4 revertants/plate
[5]; TA100 +S9, 50 pmol/plate
  MI: 1.3
  number of revertants/plate (M ± SD): 400 ± 2 revertants/plate
[5]; [10]
  MI: 1.2
  number of revertants/plate (M ± SD): 377 ± 15 revertants/plate
[5]; [11]
  MI: 1.1
  number of revertants/plate (M ± SD): 349 ± 10 revertants/plate
[5]; [12]
  MI: 1.1
  number of revertants/plate (M ± SD): 342 ± 14 revertants/plate
[5]; [13]
  MI: 1.2
  number of revertants/plate (M ± SD): 358 ± 6 revertants/plate
[5]; TA100 -S9, 0.5 pmol/plate
  MI: 1.0
  number of revertants/plate (M ± SD): 94 ± 4 revertants/plate
[5]; TA100 -S9, 5 pmol/plate
  MI: 1.0
  number of revertants/plate (M ± SD): 96 ± 4 revertants/plate
[5]; TA100 -S9, 50 pmol/plate
  MI: 1.0
  number of revertants/plate (M ± SD): 96 ± 8 revertants/plate
[5]; [14]
  MI: 0.9
  number of revertants/plate (M ± SD): 85 ± 6 revertants/plate
[5]; [15]
  MI: 0.8
  number of revertants/plate (M ± SD): 75 ± 13 revertants/plate
[5]; [16]
  MI: 0.9
  number of revertants/plate (M ± SD): 83 ± 6 revertants/plate
[5]; [17]
  MI: 0.9
  number of revertants/plate (M ± SD): 87 ± 6 revertants/plate
[6]; TA98 +S9, 0.5 pmol/plate
  MI: 1.1
  number of revertants/plate (M ± SD): 85 ± 6 revertants/plate
[6]; TA98 +S9, 5 pmol/plate
  MI: 1.1
  number of revertants/plate (M ± SD): 80 ± 10 revertants/plate
[6]; TA98 +S9, 50 pmol/plate
  MI: 1.0
  number of revertants/plate (M ± SD): 75 ± 20 revertants/plate
[6]; TA98 +S9, 5 × 10^–2 pmol/plate
  MI: 1.2
  number of revertants/plate (M ± SD): 87 ± 6 revertants/plate
[6]; TA98 +S9, 5 × 10^–3 pmol/plate
  MI: 1.1
  number of revertants/plate (M ± SD): 80 ± 18 revertants/plate
[6]; TA98 +S9, 5 × 10^–4 pmol/plate
  MI: 1.1
  number of revertants/plate (M ± SD): 83 ± 9 revertants/plate
[6]; TA98 +S9, 5 × 10^–5 pmol/plate
  MI: 0.9
  number of revertants/plate (M ± SD): 68 ± 2 revertants/plate
[6]; TA98 -S9, 0.5 pmol/plate
  MI: 0.9
  number of revertants/plate (M ± SD): 9 ± 1 revertants/plate
[6]; TA98 -S9, 5 pmol/plate
  MI: 1.3
  number of revertants/plate (M ± SD): 13 ± 1 revertants/plate
[6]; TA98 -S9, 50 pmol/plate
  MI: 1.1
  number of revertants/plate (M ± SD): 11 ± 4 revertants/plate
[6]; TA98 -S9, 5 × 10^–2 pmol/plate
  MI: 1.0
  number of revertants/plate (M ± SD): 10 ± 4 revertants/plate
[6]; TA98 -S9, 5 × 10^–3 pmol/plate
  MI: 1.0
  number of revertants/plate (M ± SD): 10 ± 3 revertants/plate
[6]; TA98 -S9, 5 × 10^–4 pmol/plate
  MI: 0.7
  number of revertants/plate (M ± SD): 7 ± 3 revertants/plate
[6]; TA98 -S9, 5 × 10^–5 pmol/plate
  MI: 1.0
  number of revertants/plate (M ± SD): 10 ± 3 revertants/plate
[7]; [18]
  malformation rate: 0.0%
  mortality rate: 10.0%
  number of dead chicken embryo: 1
  number of malformation chicken embryo: 0
  weights: embryo: 21.49 ± 1.44 g
  weights: heart: 0.17 ± 0.02 g
  weights: liver: 0.41 ± 0.02 g
[7]; higher-dose treatment
  fetal liver weight, lower compared with the VC: ~20%
[7]; [19]
  malformation rate: 11.11%
  mortality rate: 10.0%
  number of dead chicken embryo: 1
  number of malformation chicken embryo: 1
  weights: embryo: 24.29 ± 0.03 g
  weights: heart: 0.18 ± 0.02 g
  weights: liver: 0.44 ± 0.02 g
[8]
  hepatotoxicity: led to hepatotoxicity
[9]
  developmental toxicity in zebrafish model: showing developmental toxicity
